Assay results: ChEMBL document CHEMBL1250516, “Potent and fully noncompetitive peptidomimetic inhibitor of multidrug resistance P-glycoprotein” (J Med Chem, 2010); call rule not given here
Square brackets hold non-standard residues; d marks the D form. Peptide text beside a SMILES is read from it. * marks the point of attachment. Hyp = O=C(O)[C@@H]1C[C@@H](O)CN1; Aad = N[C@@H](CCCC(=O)O)C(=O)O; Cbz = O=C(OCc1ccccc1)*; PhAc = O=C(Cc1ccccc1)*; Boc = CC(C)(C)OC(=O)*; OBn = c1ccc(CO*)cc1; Bn = c1ccc(C*)cc1; OtBu = CC(C)(C)O*; tBu = CC(C)(C)*

How the values were obtained:
[1] = target: T1, MDR1 (P-glycoprotein, ABCB1) (Homo sapiens, UniProt P08183); assay: Inhibition of human MDR1 expressed in mouse NIH3T3 cells assessed as inhibition of drug efflux in at 10 uM by flow cytometry; format: cell-based; conditions: mouse NIH3T3 cells expressing human MDR1
[2] = target: P-glycoprotein (ABCB1) (Homo sapiens, UniProt P08183); assay: Inhibition of p-glycoprotein expressed in human K562/R7 cells assessed as inhibition of drug efflux at 10 uM by flow cytometry; format: cell-based; conditions: K562/R7 cells expressing P-glycoprotein
Method in brief: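 K562/R7 cells (1×10⁶/mL RPMI 1640) were incubated for 1 h at 37 °C with 10 μM daunorubicin (final), with or without 10 μM compound. Cells were washed in ice-cold PBS, kept on ice, and retained fluorescence was read by flow cytometry. Cyclosporin A served as positive control. Duplicate experiments carried out twice.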

[3] = target: T1, MDR1 (P-glycoprotein, ABCB1); assay: Inhibition of human MDR1 expressed in mouse NIH3T3 cells assessed as inhibition of drug efflux in at 2 uM by flow cytometry; format: cell-based; conditions: mouse NIH3T3 cells expressing human MDR1
[4] = target: MRP1 (multidrug resistance-associated protein 1) (Homo sapiens, UniProt P33527); assay: Inhibition of MRP1 expressed in BHK cells assessed as inhibition of drug efflux at 10 uM; format: cell-based; conditions: hamster, BHK cells expressing MRP1
Method in brief: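 BHK-21 cells expressing MRP1 were treated with compound at 10 μM in a flow-cytometric drug efflux inhibition assay. % inhibition of efflux was calculated as for the P-gp assay. Duplicates run twice.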

[5] = Cytotoxicity against mouse NIH/3T3 cells expressing human MDR1 assessed as effect on cell viability up to 1 uM after 72 hrs by MTT assay; format: ADME, cell-based; conditions: nih3t3, 72 h
Method in brief: (§1)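 Parental NIH3T3 or NIH3T3/P-gp (human MDR1-G185 transfected) cells were seeded at 2500 cells/well and allowed to attach for 24 h at 37 °C in 5% CO2. Compound was added at increasing concentrations in 1% DMSO and incubated for 72 h. Viability was read by MTT colorimetric assay. 100% survival was taken as cell number without compound.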

[6] = Cytotoxicity against mouse NIH/3T3 cells expressing human MDR1 assessed as decrease in cell viability at > 2 uM after 72 hrs by MTT assay; format: ADME, cell-based; conditions: nih3t3, 72 h; method in brief: as §1
[7] = target: T2, ATP-dependent translocase ABCB1 (Homo sapiens, UniProt P08183); assay: Inhibition of human MDR1 expressed in mouse NIH3T3 cells assessed as potentiation of daunorubicin-mediated cytotoxicity at 1 uM; format: cell-based; conditions: nih3t3, 1 µM
Method in brief: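 Control NIH3T3 and NIH3T3/P-gp cells were seeded at 2500 cells/well and settled for 24 h. They were then exposed for 72 h at 37 °C in 5% CO2 to increasing daunorubicin concentrations with 1 μM modulator. Survival was read by MTT, with 100% taken as cell number without anticancer drug.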

[8] = target: T2, ATP-dependent translocase ABCB1; assay: Displacement of daunorubicin form R-site of human MDR1 expressed in mouse NIH3T3 cells at 0.11 to 1 uM by noncompetitive binding assay
[9] = target: T2, ATP-dependent translocase ABCB1; assay: Displacement of daunorubicin form H-site of human MDR1 expressed in mouse NIH3T3 cells at 0.11 to 1 uM by noncompetitive binding assay; format: cell-based; conditions: in the assay text read “Hoechst 33342” for “daunorubicin”
Method in brief: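 NIH3T3/P-gp and NIH3T3 cells (10⁵) were incubated with daunorubicin (5, 10, 15, 20 μM) or Hoechst 33342 (0–10 μM), with inhibitor at 0, 0.11, 0.22, 0.33 or 1 μM. Drug retained inside the cells after 1 h was measured by flow cytometry. Data were fitted to Michaelis–Menten to give Rmax and KM. KI came from Rmax⁰ = Rmax/(1+[I]/KI). Mean of two duplicate experiments.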

[10] = Cytotoxicity against mouse NIH/3T3 cells assessed as effect on cell viability up to 1 uM after 72 hrs by MTT assay; format: cell-based; conditions: nih3t3, 72 h; method in brief: as §1
[11] = Cytotoxicity against mouse NIH/3T3 cells assessed as decrease in cell viability at > 2 uM after 72 hrs by MTT assay; format: cell-based; conditions: nih3t3, 72 h; method in brief: as §1
[12] = target: T2, ATP-dependent translocase ABCB1; assay: Inhibition of human MDR1 expressed in mouse NIH3T3 cells assessed as inhibition of drug efflux by flow cytometry; format: cell-based
[13] = target: T3, BCRP (ABCG2) (Homo sapiens, UniProt Q9UNQ0); assay: Inhibition of BCRP expressed in HEK293 cells assessed as inhibition of drug efflux at 10 uM by flow cytometry; format: cell-based; conditions: HEK293 cells expressing BCRP
T3 sequence (Q9UNQ0 whole entry): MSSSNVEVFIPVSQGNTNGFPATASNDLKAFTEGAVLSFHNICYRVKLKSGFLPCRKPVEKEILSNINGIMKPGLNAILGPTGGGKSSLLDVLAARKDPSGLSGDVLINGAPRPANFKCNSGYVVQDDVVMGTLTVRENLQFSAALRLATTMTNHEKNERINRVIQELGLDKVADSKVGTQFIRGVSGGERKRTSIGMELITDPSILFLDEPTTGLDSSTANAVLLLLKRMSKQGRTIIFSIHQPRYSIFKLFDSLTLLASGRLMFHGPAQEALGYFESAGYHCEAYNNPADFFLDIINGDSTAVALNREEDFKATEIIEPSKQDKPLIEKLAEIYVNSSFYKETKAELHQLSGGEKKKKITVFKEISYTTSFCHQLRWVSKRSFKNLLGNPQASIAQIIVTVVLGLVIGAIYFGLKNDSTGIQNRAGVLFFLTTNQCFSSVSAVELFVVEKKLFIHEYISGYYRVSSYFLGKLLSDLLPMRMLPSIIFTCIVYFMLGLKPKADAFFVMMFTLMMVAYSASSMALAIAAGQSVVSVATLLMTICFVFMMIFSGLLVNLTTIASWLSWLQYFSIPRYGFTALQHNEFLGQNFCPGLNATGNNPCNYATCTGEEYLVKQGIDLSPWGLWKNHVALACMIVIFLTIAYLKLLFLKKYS
Method in brief: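 Human embryonic kidney 293 cells transfected with BCRP/ABCG2, tested with each compound at 10 μM. Intracellular fluorescent transported drug measured by flow cytometry. % efficacy = 100 × (FA − FBG)/(Fe − FBG): FA is transporter-expressing cells with drug, FBG is without drug (background), and Fe is control cells lacking the transporter. Mean of duplicate experiments carried out twice.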

Sequence of P-glycoprotein (ABCB1) (P08183 whole entry): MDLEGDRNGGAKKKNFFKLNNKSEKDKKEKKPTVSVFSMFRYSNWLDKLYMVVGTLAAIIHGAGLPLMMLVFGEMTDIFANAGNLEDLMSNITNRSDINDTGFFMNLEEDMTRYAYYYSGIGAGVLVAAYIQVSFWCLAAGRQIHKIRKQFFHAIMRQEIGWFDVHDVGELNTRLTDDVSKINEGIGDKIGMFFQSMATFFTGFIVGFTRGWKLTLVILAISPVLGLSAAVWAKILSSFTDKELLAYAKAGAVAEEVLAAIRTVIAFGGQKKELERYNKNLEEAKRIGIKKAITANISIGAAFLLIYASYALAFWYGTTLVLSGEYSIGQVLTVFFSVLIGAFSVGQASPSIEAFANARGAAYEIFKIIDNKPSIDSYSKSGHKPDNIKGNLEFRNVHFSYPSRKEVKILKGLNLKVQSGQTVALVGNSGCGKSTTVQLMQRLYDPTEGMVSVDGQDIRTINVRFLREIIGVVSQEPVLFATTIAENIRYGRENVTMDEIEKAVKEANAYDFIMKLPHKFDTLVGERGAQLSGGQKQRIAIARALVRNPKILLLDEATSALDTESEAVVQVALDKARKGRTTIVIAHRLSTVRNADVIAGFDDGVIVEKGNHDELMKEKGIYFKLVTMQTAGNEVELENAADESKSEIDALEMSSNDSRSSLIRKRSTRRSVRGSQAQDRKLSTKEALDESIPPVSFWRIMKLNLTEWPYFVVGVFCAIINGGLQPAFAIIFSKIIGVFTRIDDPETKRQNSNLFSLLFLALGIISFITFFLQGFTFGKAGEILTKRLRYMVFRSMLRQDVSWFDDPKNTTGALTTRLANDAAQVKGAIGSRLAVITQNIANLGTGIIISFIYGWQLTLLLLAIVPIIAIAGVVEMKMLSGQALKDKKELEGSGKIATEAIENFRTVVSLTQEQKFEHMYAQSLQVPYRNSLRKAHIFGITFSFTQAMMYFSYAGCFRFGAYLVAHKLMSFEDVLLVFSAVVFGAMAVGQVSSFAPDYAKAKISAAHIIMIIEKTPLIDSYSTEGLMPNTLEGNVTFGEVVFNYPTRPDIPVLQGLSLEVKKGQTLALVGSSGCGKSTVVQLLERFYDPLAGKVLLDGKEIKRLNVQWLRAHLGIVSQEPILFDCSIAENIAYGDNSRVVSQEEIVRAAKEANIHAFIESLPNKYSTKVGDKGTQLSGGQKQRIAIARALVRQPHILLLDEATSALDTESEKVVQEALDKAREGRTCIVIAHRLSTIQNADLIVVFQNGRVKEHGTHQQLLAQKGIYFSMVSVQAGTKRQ
T1 sequence (P08183 whole entry): as above
T2 sequence (P08183 whole entry): as above

SMILES | inhibition at 10 µM [1] [%] | inhibition at 10 µM [2] [%] | further results
CC(C)(C)OC(=O)N[C@@H](CC(=O)OCc1ccccc1)C(=O)C[C@H](CCCCNC(=O)OCc1ccccc1)C(=O)OCc1ccccc1 | 35.7 |  | 
CC(C)(C)OC(=O)N[C@@H](CCOC(=O)Cc1ccccc1)C(=O)N[C@@H](CCCCNC(=O)OCc1ccccc1)C(=O)OC(C)(C)C | 59.6 |  | 
CC(C)(C)OC(=O)N[C@@H](CCOC(=O)C1CCCCC1)C(=O)N[C@@H](CCCCNC(=O)OCc1ccccc1)C(=O)OC(C)(C)C | 61.8 |  | 
CC(C)(C)OC(=O)N[C@@H](CCCOC(=O)C1CCCCC1)C(=O)N[C@@H](CCCCNC(=O)OCc1ccccc1)C(=O)OC(C)(C)C | 82.3 | 80.4 | inhibition at 2 µM [3]: 35.7%
CC(C)(C)OC(=O)N[C@@H](CCOCc1ccccc1)C(=O)N[C@@H](CCCCNC(=O)OCc1ccccc1)C(=O)OC(C)(C)C | 49.2 |  | 
CC(C)(C)OC(=O)N[C@H](CN[C@@H](CCCCNC(=O)OCc1ccccc1)C(=O)OC(C)(C)C)Cc1ccc(OC(C)(C)C)cc1 | 49.1 |  | 
CC(C)(C)OC(=O)[C@H](CCCCNC(=O)OCc1ccccc1)NC[C@@H]1C[C@@H](OCc2ccccc2)CN1C(=O)OC(C)(C)C |  | 77.6 | inhibition at 10 µM [4]: 9%; Activity [5]: Non-toxic; Activity [6]: Toxic; inhibition (INH) [7]: Active; Activity [8]: Active; Activity [9]: Active; Activity [10]: Non-toxic; Activity [11]: Toxic
CC(C)(C)OC(=O)[C@H](CCCCNC(=O)OCc1ccccc1)NC(=O)[C@@H]1C[C@@H](OC(=O)C2CCCCC2)CN1C(=O)OC(C)(C)C | 106 | 94.9 | IC50 [12]: 1.68 µM; inhibition at 10 µM [13]: 11.2%
CC(C)(C)OC(=O)[C@H](CCCCNC(=O)OCc1ccccc1)NC(=O)[C@@H]1C[C@@H](OCC2CCCCC2)CN1C(=O)OC(C)(C)C | 76.6 | 79.8 | inhibition at 2 µM [3]: 82.2%
O=C(CCC(=O)N[C@@H](CCC(=O)OCC1CCCCC1)C(=O)OCc1ccccc1)N[C@@H](CCC(=O)OCc1ccccc1)C(=O)OCc1ccccc1 | 29.3 |  | 
CC(C)(C)OC(=O)CNC(=O)[C@H](Cc1ccc(OC(C)(C)C)cc1)NC(=O)OC(C)(C)C | 93.4 |  | inhibition at 2 µM [3]: 38%
CC(C)(C)OC(=O)CC(C(=O)[C@H](Cc1ccc(OC(C)(C)C)cc1)NC(=O)OC(C)(C)C)S(=O)(=O)c1ccccc1 (stereo not given in full) | 106 |  | IC50 [12]: 1.55 µM
CC(C)(C)OC(=O)CC(C(O)[C@H](Cc1ccc(OC(C)(C)C)cc1)NC(=O)OC(C)(C)C)S(=O)(=O)c1ccccc1 (stereo not given in full) | 104 |  | 
CC(C)(C)OC(=O)C/C=C/[C@H](Cc1ccc(OC(C)(C)C)cc1)NC(=O)OC(C)(C)C | 71.2 |  | 
CC(C)(C)OC(=O)CCC[C@@H](Cc1ccc(OC(C)(C)C)cc1)NC(=O)OC(C)(C)C | 78.7 |  | 
CC(C)(C)OC(=O)N[C@@H](Cc1ccc(OC(C)(C)C)cc1)C(=O)CS(=O)(=O)c1ccccc1 | 49.1 |  | 
CC(C)(C)OC(=O)N[C@@H](CC(=O)OCc1ccccc1)C(=O)CCC(=O)N[C@@H](CCCCNC(=O)OCc1ccccc1)C(=O)OC(C)(C)C | 67.7 |  | 
CC(C)(C)OC(=O)N[C@@H](CCC(=O)OCc1ccccc1)C(=O)N[C@@H](CCCCNC(=O)OCc1ccccc1)C(=O)OC(C)(C)C (Boc-Glu(OBn)-Lys(Cbz)-OtBu) | 63.7 |  | 
CC(C)(C)OC(=O)CC[C@H](NC(=O)OC(C)(C)C)C(=O)N[C@@H](CCCCNC(=O)OCc1ccccc1)C(=O)OC(C)(C)C (Boc-Glu(OtBu)-Lys(Cbz)-OtBu) | 37.2 |  | 
CC(C)(C)OC(=O)N[C@@H](Cc1ccc(OC(C)(C)C)cc1)C(=O)N[C@@H](CCCCNC(=O)OCc1ccccc1)C(=O)OC(C)(C)C (Boc-Tyr(tBu)-Lys(Cbz)-OtBu) | 34 |  | 
CC(C)(C)OC(=O)N[C@@H](CCCC(=O)OCc1ccccc1)C(=O)N[C@@H](CCCCNC(=O)OCc1ccccc1)C(=O)OC(C)(C)C (Boc-[Aad](OBn)-Lys(Cbz)-OtBu) | 97.8 | 65.5 | inhibition at 2 µM [3]: 37%
CC(C)(C)OC(=O)[C@H](CCCCNC(=O)OCc1ccccc1)NC(=O)[C@@H]1C[C@@H](OCc2ccccc2)CN1C(=O)OC(C)(C)C (Boc-[Hyp](Bn)-Lys(Cbz)-OtBu) |  | 83.5 | inhibition at 10 µM [4]: 7%; inhibition at 2 µM [3]: 120%
CC(C)(C)OC(=O)[C@H](CCCCNC(=O)OCc1ccccc1)NC(=O)[C@@H]1C[C@@H](OC(=O)Cc2ccccc2)CN1C(=O)OC(C)(C)C (Boc-[Hyp](PhAc)-Lys(Cbz)-OtBu) | 68.2 | 88.2 | inhibition at 10 µM [13]: 10%
CC(C)(C)OC(=O)N[C@@H](CC(=O)OCc1ccccc1)C(=O)N[C@@H](CCCCNC(=O)OCc1ccccc1)C(=O)OC(C)(C)C [REVERSIN 121] (Boc-Asp(OBn)-Lys(Cbz)-OtBu) | 75.8 | 88 | IC50 [12]: 1.41 µM
O=C(CCC(=O)N[C@@H](CCC(=O)OCc1ccccc1)C(=O)OCc1ccccc1)N[C@@H](CCC(=O)OCc1ccccc1)C(=O)OCc1ccccc1 [REVERSIN 213] | 26.6 |  | 
